Results: ChEMBL document CHEMBL4138185, “Investigation of the Physical and Bioactive Properties of Bromo- and Iodo-Containing Sponge-Derived Compounds Possessing an Oxyphenylethanamine Core” (J Nat Prod, 2017)
Activity calls are given as the source filed them. No cut-off for these calls is given here.

Assays:
[1] = test system: Yersinia pseudotuberculosis; assay: Growth inhibition of wild-type Yersinia pseudotuberculosis at 60 uM measured at 1 hr interval for 15 hrs; type: organism-based; conditions: in vivo
Outline: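 Wild-type Y. pseudotuberculosis grown at room temperature in 2×YT with test agent at 60 μM, kanamycin at 50 μg/mL, or DMSO. Absorbance at 600 nm read every hour over 15 h as the growth measure.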

[2] = test system: Yersinia pseudotuberculosis; assay: Inhibition of wild-type Yersinia pseudotuberculosis T3SS-mediated YopE secretion at 120 uM after 2 hrs under low calcium medium by SDS-PAGE analysis relative to control
[3] = test system: Pseudomonas aeruginosa PA103; assay: Inhibition of Pseudomonas aeruginosa PA103 T3SS-mediated ExoU secretion at 60 uM after 3 hrs under low calcium medium by SDS-PAGE analysis relative to control
[4] = test system: Yersinia pseudotuberculosis; assay: Toxicity against wild-type Yersinia pseudotuberculosis at 60 uM measured after 15 hrs by MTT assay; type: organism-based; conditions: in vivo
Outline: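 Wild-type Y. pseudotuberculosis grown at room temperature in 2×YT with test agent at 60 μM, kanamycin at 50 μg/mL, or DMSO. MTT added after 15 h; absorbance at 570 nm used as the metabolic activity read-out.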

[5] = test system: Yersinia pseudotuberculosis; assay: Inhibition of wild-type Yersinia pseudotuberculosis T3SS-mediated YopE secretion at 60 uM after 2 hrs under low calcium medium by SDS-PAGE analysis relative to control
[6] = test system: Yersinia pseudotuberculosis; assay: Inhibition of wild-type Yersinia pseudotuberculosis T3SS-mediated YopE secretion at 30 uM after 2 hrs under low calcium medium by SDS-PAGE analysis relative to control
[7] = test system: Yersinia pseudotuberculosis; assay: Inhibition of wild-type Yersinia pseudotuberculosis T3SS-mediated YopE secretion at 71 uM after 2 hrs under low calcium medium by SDS-PAGE analysis relative to control

`CCC(=O)N(C)CCc1cc(Br)c(OCCCNC(=O)Cc2ccc(O)cc2)c(Br)c1` was tested, and the “growth inhibition (GI)” value [1] was “Non-Toxic”, the inhibition [2] was over 50% and the inhibition [3] was “inactive”. The Activity [4] was “Non-Toxic”.

For `COc1c(Br)cc(CC(O)C(=O)NCCc2ccc(O)c(I)c2)cc1Br` (centres undefined), the “growth inhibition (GI)” value [1] was “Non-Toxic”, the inhibition [5] was over 50% and the inhibition [3] was “inactive”. For the same compound, the Activity [4] was “Non-Toxic”.

With `CCC(=O)N(C)CCc1ccc(OCCCN(C)C(=O)Cc2ccc(O)cc2)c(Br)c1` the “growth inhibition (GI)” value [1] was “Non-Toxic”, the inhibition [6] was over 50% and the inhibition [3] was “inactive”. For the same compound, the Activity [4] was “Non-Toxic”.

For `CCC(=O)N(C)CCc1ccc(OCCCNC(=O)Cc2ccc(O)cc2)c(Br)c1`, the “growth inhibition (GI)” value [1] was “Non-Toxic”, the inhibition [5] was over 50% and the inhibition [3] was “inactive”. For the same compound, the Activity [4] was “Non-Toxic”.

`C/C=C(\C)[C@H](O)[C@H](C)/C=C(C)/C=C/C/C(C)=C/Cc1nc(OC)c(OC)c(O)c1C` gave an inhibition [7] of over 50%.

For `CCC(=O)N(C)CCc1cc(Br)c(OCCCNC(=O)Cc2ccc(O)cc2)c(I)c1`, the “growth inhibition (GI)” value [1] was “Non-Toxic”, the inhibition [6] was over 50% and the inhibition [3] was “inactive”. For the same compound, the Activity [4] was “Non-Toxic”.

`CCC(=O)N(C)CCc1ccc(OCCCNC(=O)Cc2ccc(O)cc2)c(I)c1` was tested, and the “growth inhibition (GI)” value [1] was “Non-Toxic”, the inhibition [2] was over 50% and the inhibition [3] was “inactive”. For the same compound, the Activity [4] was “Non-Toxic”.

In the case of `COc1c(Br)cc(CC(O)C(=O)NCCc2ccc(O)c(Br)c2)cc1Br` (centres undefined), the “growth inhibition (GI)” value [1] is reported as “Non-Toxic”, the inhibition [6] is reported as over 50% and the inhibition [3] is reported as “inactive”. The Activity [4] was “Non-Toxic”.
